Drawing on ChEMBL document CHEMBL1159066 (J Med Chem, 2010), this text covers IC50, Activity and EC50 for twelve compounds.

Activity calls are given as the source filed them. The rule behind the calls is not given here.

For orientation: IC50 means the concentration that gives 50% inhibition. One may read the EC50 as the concentration that produces a half-maximal response.

In assay [1] the target is T1, NAD-dependent protein deacetylase sirtuin-2 (Homo sapiens, UniProt Q8IXJ6).
T1 sequence (Q8IXJ6 whole entry): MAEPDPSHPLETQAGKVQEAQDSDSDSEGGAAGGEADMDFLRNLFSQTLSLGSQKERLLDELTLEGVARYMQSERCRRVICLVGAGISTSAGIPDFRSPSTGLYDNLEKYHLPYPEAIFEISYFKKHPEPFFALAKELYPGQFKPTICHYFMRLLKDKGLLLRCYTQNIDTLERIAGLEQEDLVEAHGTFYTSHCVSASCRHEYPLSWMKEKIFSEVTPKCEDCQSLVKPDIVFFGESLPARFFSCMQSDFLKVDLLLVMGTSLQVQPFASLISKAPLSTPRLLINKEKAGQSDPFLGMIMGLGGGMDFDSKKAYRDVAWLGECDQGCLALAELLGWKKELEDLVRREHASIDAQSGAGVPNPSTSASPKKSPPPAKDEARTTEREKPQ
The experiment in a line: Inhibition of human recombinant SIRT2 by Flour de Lys assay.

The test system of assay [2] is Caenorhabditis elegans. The experiment in a line: Effect on nuclear integrity in transgenic Caenorhabditis elegans coexpressing nuclear GFP and normal PABPN1-A10. Format: functional, organism-based. Summed up:
(§1)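 Synchronized L1 worms were kept in OP-50.1 liquid culture with the drug. Nuclear GFP signals were counted at young adulthood under a ×10 fluorescence microscope. Percent rescue = ((test − control)/control) × 100, where a negative value means enhanced toxicity. At least 100 worms were scored per dose, in three independent assays. Comparison was by two-tailed Student's t-test.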

Assay [3] concerns Caenorhabditis elegans. The experiment in a line: Protection against mutant PABPN1-induced toxicity in transgenic Caenorhabditis elegans coexpressing nuclear GFP and PABPN1-A13 assessed as inhibition of nuclear collapse at 11.1 uM. Format: functional, organism-based. Summed up: as §1
The test system of assay [4] is Caenorhabditis elegans. Nature of the assay: Protection against mutant PABPN1-induced toxicity in transgenic Caenorhabditis elegans coexpressing nuclear GFP and PABPN1-A13 assessed as inhibition of deffective worm motility at 11.1 uM. Format: functional, organism-based. Summed up:
(§2)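 Worms were drug-treated from the synchronized L1 stage in OP-50.1 liquid culture. Day 3–5 adults were placed on a thin OP-50.1 lawn on NGM plates. Body bends (complete sinusoids) were counted immediately over 20 s. 60–100 worms were scored per dose, in three independent assays. Results are mean ± SEM versus untreated animals, checked by one-way ANOVA.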

Assay [5] has as its system Caenorhabditis elegans. Nature of the assay: Protection against mutant PABPN1-induced toxicity in transgenic Caenorhabditis elegans coexpressing nuclear GFP and PABPN1-A13 assessed as inhibition of deffective worm motility. Format: functional, organism-based. Summed up: as §2
Assay [6] has as its system Caenorhabditis elegans. The experiment in a line: Protection against mutant PABPN1-induced toxicity in transgenic Caenorhabditis elegans coexpressing nuclear GFP and PABPN1-A13 assessed as nuclear GFP fluorescence level relative to untreated control. Format: functional. Summed up: (§3)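 Synchronized L1 transgenic worms incubated with drug in OP-50.1 liquid culture; nuclear GFP signals counted at young adulthood under 10x fluorescence microscopy. Percent rescue = ((test − control)/control) × 100, negative values indicating enhanced toxicity. At least 100 worms scored per dose, three independent assays; two-tailed Student's t-test unless stated otherwise.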

Assay [7] has as its target T2, NAD-dependent protein deacetylase sirtuin-1 (Homo sapiens, UniProt Q96EB6).
T2 sequence (Q96EB6 whole entry): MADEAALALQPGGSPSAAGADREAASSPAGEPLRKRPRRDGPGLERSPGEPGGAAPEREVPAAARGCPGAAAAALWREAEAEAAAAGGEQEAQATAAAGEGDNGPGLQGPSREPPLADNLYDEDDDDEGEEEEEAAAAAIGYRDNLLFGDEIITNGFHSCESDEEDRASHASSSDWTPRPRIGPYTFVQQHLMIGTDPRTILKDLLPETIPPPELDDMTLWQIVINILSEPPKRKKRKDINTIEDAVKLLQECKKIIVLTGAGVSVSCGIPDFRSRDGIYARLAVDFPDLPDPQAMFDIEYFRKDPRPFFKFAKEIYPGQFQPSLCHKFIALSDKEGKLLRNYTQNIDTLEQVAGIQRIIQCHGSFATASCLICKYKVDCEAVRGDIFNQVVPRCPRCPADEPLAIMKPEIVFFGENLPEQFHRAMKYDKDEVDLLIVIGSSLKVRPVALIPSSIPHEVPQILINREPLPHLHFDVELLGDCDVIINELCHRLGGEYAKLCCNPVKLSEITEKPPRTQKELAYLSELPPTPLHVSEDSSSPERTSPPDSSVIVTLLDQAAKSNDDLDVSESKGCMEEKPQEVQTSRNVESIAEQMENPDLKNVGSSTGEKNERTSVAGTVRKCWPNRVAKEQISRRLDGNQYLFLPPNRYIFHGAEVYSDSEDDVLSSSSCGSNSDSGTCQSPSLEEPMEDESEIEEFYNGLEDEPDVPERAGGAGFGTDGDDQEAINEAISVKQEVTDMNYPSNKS
The experiment in a line: Inhibition of human recombinant SIRT1 by Flour de Lys assay.

Assay [8] has as its system Caenorhabditis elegans. The experiment in a line: Protection against mutant PABPN1-induced toxicity in transgenic Caenorhabditis elegans coexpressing nuclear GFP and PABPN1-A13 assessed as inhibition of nuclear collapse. Format: functional, organism-based. The gist of the method: as §3
The test system of assay [9] is Caenorhabditis elegans. Nature of the assay: Effect on nuclear integrity in transgenic Caenorhabditis elegans coexpressing nuclear GFP and normal PABPN1-A10 assessed as nuclear GFP fluorescence level relative to untreated control. Format: functional. Summed up:
as §3

The subject of assay [10] is Caenorhabditis elegans. The experiment in a line: Protection against mutant PABPN1-induced toxicity in transgenic Caenorhabditis elegans coexpressing nuclear GFP and PABPN1-A13 assessed as inhibition of deffective worm motility at 3.7 uM. Format: functional, organism-based. The gist of the method:
as §2

In assay [11] the test system is Caenorhabditis elegans. Nature of the assay: Protection against mutant PABPN1-induced toxicity in transgenic Caenorhabditis elegans coexpressing nuclear GFP and PABPN1-A13 assessed as inhibition of nuclear collapse at 3.7 uM. Format: functional, organism-based. The gist of the method: as §1
The subject of assay [12] is Caenorhabditis elegans. The experiment in a line: Reduction of PABPN1 expression in transgenic Caenorhabditis elegans coexpressing nuclear GFP and PABPN1-A13 by Q-RT-PCR. Format: functional, organism-based.
Assay [13] deals with Caenorhabditis elegans. Nature of the assay: Protection against mutant PABPN1-induced toxicity in transgenic Caenorhabditis elegans coexpressing nuclear GFP and PABPN1-A13 assessed as inhibition of deffective worm motility at 33.3 uM. Format: functional, organism-based. Summed up: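 Drug-treated transgenic worms as day 3-5 adults placed on thin OP-50.1 lawn on NGM plates; body bends (complete sinusoids) counted immediately over 20 s. 60-100 worms per dose, three independent assays; mean ± SEM compared with untreated animals.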

Regarding `CC(NC(=O)c1cccc(/N=C/c2c(O)ccc3ccccc23)c1)c1ccccc1` (stereo unspecified), in [1], the IC50 worked out at 34.5 µM.

In the case of `O=c1nc2oc3ccc4ccccc4c3cc-2c(=O)n1-c1ccccc1`, the result with Caenorhabditis elegans [2] was inactive. Moreover, the result in the assay on Caenorhabditis elegans [3] and in the assay with Caenorhabditis elegans [4] was Active.

`CC(NS(=O)(=O)c1ccc(/N=C/c2c(O)ccc3ccccc23)cc1)c1ccccc1` (stereo unspecified): in the assay on Caenorhabditis elegans [2], the result was inactive. For the same compound, the IC50 in [1] was 22.6 µM; in [7] it was 44.1 µM. Moreover, the EC50 in the assay on Caenorhabditis elegans [5] was less than 1 µM. In addition, the Activity in the assay with Caenorhabditis elegans [6] came to 10%.

Regarding `N#C/C(=C\c1ccc(-c2cc(Cl)ccc2Cl)o1)C(=O)Nc1cccc2ncccc12`, the Activity result was “Dose-dependent effect” in the assay on Caenorhabditis elegans [8], 20% in the assay on Caenorhabditis elegans [6] and 10% in the assay on Caenorhabditis elegans [9]. In assay [7], the IC50 is more than 50 µM.

Regarding `O=c1nc2oc3ccccc3cc-2c(=O)[nH]1`, the outcome in the assay on Caenorhabditis elegans [2] was inactive. The IC50 in assay [1] was determined as 244 µM; in assay [7] it was 5.3 µM. For the same compound, the result with Caenorhabditis elegans [10] and in the assay on Caenorhabditis elegans [11] was Active.

Consider `O=C1CCc2c(ccc3ccccc23)O1`, for which the result with Caenorhabditis elegans [2] and with Caenorhabditis elegans [12] was inactive. Besides, the result with Caenorhabditis elegans [8] and in the assay on Caenorhabditis elegans [5] was Active.

In the case of `O=C1Oc2ccc3ccccc3c2CC1C(=O)c1ccccc1Cl` (stereo unspecified), the outcome in the assay on Caenorhabditis elegans [2] and in the assay on Caenorhabditis elegans [12] was inactive. In addition, the IC50 was 9.4 µM in assay [1] and 89.8 µM in [7]. The result in the assay on Caenorhabditis elegans [8] and in the assay with Caenorhabditis elegans [5] was Active.

For `CC(NC(=O)c1ccc(/N=C/c2c(O)ccc3ccccc23)cc1)c1ccccc1` (stereo unspecified), the outcome with Caenorhabditis elegans [2] was inactive. For the same compound, the IC50 in [1] came out at 29.9 µM; in assay [7], 48.1 µM. Besides, the result in the assay with Caenorhabditis elegans [8] was Active.

As for `CC(NC(=O)c1ccccc1/N=C/c1c(O)ccc2ccccc12)c1ccccc1` (stereo unspecified), the outcome in the assay with Caenorhabditis elegans [2] was inactive. Further, the result with Caenorhabditis elegans [8] was Active.

For the compound `CC(C(=O)Nc1cccc(/N=C/c2c(O)ccc3ccccc23)c1)c1ccccc1` (stereo unspecified), in the assay on Caenorhabditis elegans [2], the outcome was inactive. Further, in the assay with Caenorhabditis elegans [8], the result was Active.

With `CC(CSc1cccc(/N=C/c2c(O)ccc3ccccc23)c1)c1ccccc1` (stereo unspecified), the IC50 was 19.2 µM in [1] and 40.3 µM in [7]. In addition, the outcome in the assay with Caenorhabditis elegans [8] was inactive.

`NC(=O)[C@H]1CCCc2c1[nH]c1ccc(Cl)cc21`: the outcome in the assay with Caenorhabditis elegans [8] and in the assay on Caenorhabditis elegans [13] was Active.
